Laboratory results published in article PMC2951323 (Nature, 2009).
Values belong to the molecule of their own block, whether it stands above or below them. Bridge positions count the residues as written; N and C are the ends. Square brackets hold non-standard residues; d marks the D form. Ends that are not written are not given here. Peptide text beside a SMILES is read from it. * marks the point of attachment. FITC = O=C1OC2(c3ccc(O)cc3Oc3cc(O)ccc32)c2ccc(NC(=S)*)cc21; S5 = C=CCCC[C@](C)(N)C(=O)O; βAla = NCCC(=O)O

Experiments:
[1] = test system: constitutively activated NOTCH1; test: NOTCH1-dependent dual-luciferase reporter-gene assay; type: cell-based; conditions: signal normalized to Renilla luciferase control
[2] = type: cell-based
RAMANK–CSL complex = RAMANK–CSL complex (Homo sapiens, UniProt P46531+Q06330); test: Fluorescence polarization binding of FITC–SAHM peptides to RAMANK–CSL
In short: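 FITC-labelled stapled test peptides titrated against recombinant human RAMANK (NOTCH1 aa 1761–2127) pre-complexed with human CSL (aa 9–435). Both proteins were expressed and purified as previously reported. Buffer was 20 mM Tris pH 8.4, 150 mM NaCl, 1 mM EDTA and 1 mM DTT. Polarization was read at λex 485 nm and λem 525 nm. Data are mean ± s.d., n = 3.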

[3] = target: pre-formed RAMANK–CSL complex (human, UniProt P46531 1761-2127; Q06330 23-449); test: fluorescence polarisation
Sequence of pre-formed RAMANK–CSL complex (P46531 1761-2127, chain 1 of 2): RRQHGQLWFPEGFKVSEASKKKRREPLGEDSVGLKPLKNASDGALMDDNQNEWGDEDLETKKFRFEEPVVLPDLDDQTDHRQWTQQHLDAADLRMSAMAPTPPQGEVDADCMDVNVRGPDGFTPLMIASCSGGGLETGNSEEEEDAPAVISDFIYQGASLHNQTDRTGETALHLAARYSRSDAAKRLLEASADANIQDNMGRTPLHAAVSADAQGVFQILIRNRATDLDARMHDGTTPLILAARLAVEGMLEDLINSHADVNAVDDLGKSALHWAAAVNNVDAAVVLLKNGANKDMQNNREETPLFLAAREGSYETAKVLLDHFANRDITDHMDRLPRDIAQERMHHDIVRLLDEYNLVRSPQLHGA
Sequence of pre-formed RAMANK–CSL complex (Q06330 23-449, chain 2 of 2): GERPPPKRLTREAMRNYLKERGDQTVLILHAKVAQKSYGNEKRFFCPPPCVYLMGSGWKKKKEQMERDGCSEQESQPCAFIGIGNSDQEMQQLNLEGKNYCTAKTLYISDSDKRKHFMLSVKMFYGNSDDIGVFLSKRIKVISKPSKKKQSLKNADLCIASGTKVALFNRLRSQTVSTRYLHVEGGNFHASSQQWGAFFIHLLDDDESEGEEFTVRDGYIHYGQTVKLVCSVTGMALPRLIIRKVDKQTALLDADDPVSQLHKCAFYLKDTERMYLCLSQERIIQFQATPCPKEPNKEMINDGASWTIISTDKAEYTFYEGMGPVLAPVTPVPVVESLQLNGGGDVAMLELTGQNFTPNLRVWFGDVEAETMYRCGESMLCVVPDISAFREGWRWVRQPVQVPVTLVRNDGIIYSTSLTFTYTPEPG

repression of luciferase activity [1]: near complete repression
Molecule: C[C@H](NC(=O)Cc1cc(F)cc(F)c1)C(=O)N[C@H](C(=O)OC(C)(C)C)c1ccccc1 [DAPT]

uptake at 4 °C relative to 37 °C ([2]; FITC-labelled peptide, 4 °C vs 37 °C): diminished | Kd (RAMANK–CSL complex): 120 ± 20 nM
Molecule: CC[C@H](C)[C@H](NC(=O)[C@H](CCCNC(=N)N)NC(=O)[C@H](CCCNC(=N)N)NC(=O)[C@H](CCCNC(=N)N)NC(=O)[C@H](CC(C)C)NC(=O)[C@H](CCCNC(=N)N)NC(=O)[C@H](CCC(=O)O)NC(=O)CCNC(=S)Nc1ccc2c(c1)C(=O)OC21c2ccc(O)cc2Oc2cc(O)ccc21)C(=O)N[C@@]1(C)CCCC=CCCC[C@@](C)(C(=O)N[C@@H](Cc2c[nH]cn2)C(=O)N[C@@H](Cc2c[nH]cn2)C(=O)N[C@@H](CO)C(=O)N[C@H](C(N)=O)[C@@H](C)O)NC(=O)[C@H](CCCNC(=N)N)NC(=O)[C@H](CS)NC(=O)[C@H](CC(C)C)NC1=O [FITC–SAHM1] ({FITC-βAla}-ERLRRRI[S5]LCR[S5]HHST-NH2; staple 8-12; N-terminus assumed)
intracellular distribution ([2]; FITC-labelled peptide): distributed throughout the cytoplasm and nucleus | cellular uptake (cell penetration) ([2]; FITC-labelled peptides, quantitative epifluorescence microscopy): robust and roughly equivalent cellular uptake

binding affinity for RAMANK–CSL compared with FITC–SAHM1 (in words) (RAMANK–CSL complex; fluorescence polarization, same buffer): markedly diminished affinity
Molecule: FITC–MAML1(21–36): FITC-labelled unmodified MAML1(21–36) peptide ({FITC}-ERLRRRIELCRRHHST; UniProt Q92585 21-36, looked up, fragment)

IC50 [3]: 3900 nM
B1: dnMAML1 (dominant-negative fragment of MAML1, amino acids 13–74) (domain or fragment, human, UniProt Q92585 13-74, looked up)
chain: LPRHSAVMERLRRRIELCRRHHSTCEARYEAVSPERLELERQHTFALHQRCIQAKAKRAGKH
